Compound activity: PubChem BioAssay, several laboratories
Tb MetRS inh: Trypanosoma brucei MetRS inhibition | purified T. brucei MetRS, ATP depletion, Kinase-Glo luminescence | 0.4% of 360,000 active | AID 624268 | inhibition, % at 11.9 µM;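 active = inhibition above a per-plate cutoff of the control wells' mean inhibition plus 3 SD, cut at about 5.5% in these data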;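 also: 0% = DMSO wells median and 100% = median of wells with control inhibitor compound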
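Dosing: 11.9 µM compound single dose, 0.9% DMSO; Assay system: purified T. brucei MetRS enzyme; Measured by: Kinase-Glo luciferase luminescence reporting remaining unconsumed ATP; Schedule: 15 min plus 2 h at 25 °C.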
Efflux pump inh: blocks antifungal efflux pumps in multiplex yeast assay. S. cerevisiae Candida pump triplex, Nile Red efflux. inhibition, % at 10 µM. 0.44% of 330,000 active. AID 485275;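 active = plate passing quality check with inhibition over a set limit, or well fluorescence over plate mean plus 4 SD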;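 also: Nile Red retained in pooled yeast measured as flow cytometry median fluorescence; 0% = buffer negative control and 100% = Enniatin B positive control; higher means more Nile Red kept so more efflux inhibition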
AHR act: activators of human aryl hydrocarbon receptor; AID 2796; 2.5% of 320,000 active; activation, % at 5 µM; P35869; AHR-responsive luciferase reporter cells, luminescence; in the data active = activation above about 47%;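 also: 0% = vehicle wells and 100% = reference agonist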
Target sequence (P35869 whole entry, looked up): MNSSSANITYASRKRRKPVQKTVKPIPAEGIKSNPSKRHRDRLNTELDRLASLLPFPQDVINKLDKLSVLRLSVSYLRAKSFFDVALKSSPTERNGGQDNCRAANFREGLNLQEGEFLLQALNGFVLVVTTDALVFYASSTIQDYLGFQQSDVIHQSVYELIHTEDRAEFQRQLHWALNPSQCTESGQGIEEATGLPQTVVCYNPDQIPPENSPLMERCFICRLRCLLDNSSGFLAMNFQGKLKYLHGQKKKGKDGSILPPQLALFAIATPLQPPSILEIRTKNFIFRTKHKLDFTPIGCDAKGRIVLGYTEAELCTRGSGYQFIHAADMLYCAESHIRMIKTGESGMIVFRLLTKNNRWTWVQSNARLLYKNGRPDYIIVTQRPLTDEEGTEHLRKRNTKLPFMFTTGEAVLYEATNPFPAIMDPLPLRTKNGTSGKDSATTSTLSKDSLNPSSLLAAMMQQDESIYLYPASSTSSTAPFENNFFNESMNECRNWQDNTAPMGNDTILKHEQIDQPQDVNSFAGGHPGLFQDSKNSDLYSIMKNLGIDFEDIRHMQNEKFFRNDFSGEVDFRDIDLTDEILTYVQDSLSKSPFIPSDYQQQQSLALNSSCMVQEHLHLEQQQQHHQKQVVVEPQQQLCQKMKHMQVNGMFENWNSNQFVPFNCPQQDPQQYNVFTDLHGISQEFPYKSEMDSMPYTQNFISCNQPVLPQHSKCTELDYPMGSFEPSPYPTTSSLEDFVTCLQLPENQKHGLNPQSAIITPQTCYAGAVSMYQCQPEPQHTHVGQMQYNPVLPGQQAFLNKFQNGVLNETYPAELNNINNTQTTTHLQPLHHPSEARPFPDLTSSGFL
TAG inh: reduces triacylglycerol accumulation in H9c2 cells | 0.66% of 230,000 active | Nile Red lipid (TAG) fluorescence; cells loaded with 200 µM oleic acid | AID 651582 | inhibition, % at 12.5 µM;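 active = pattern-corrected inhibition of lipid staining of at least 50% with the nuclear-stain viability signal not falling by more than 50%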;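 also: 0% = DMSO wells and 100% = triacsin C control wells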
SMARCA2 act: SMARCA2 function activation, primary screen | MG213 cells, MMTV-luciferase reporter, dexamethasone, overnight | activation, % at 9.1 µM | 1% of 370,000 active; in the data active = activation above about 7.8%;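 also: 0% = vehicle wells and 100% = reference activator wells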
Yeast cmpd fluor: compound fluorescence in yeast efflux pump counter-screen; AID 588517; S. cerevisiae AD/pABC3, flow cytometry; shares compounds with Efflux pump inh; 4% of 1,700 active; fluorescence ratio to DMSO, % at 10 µM;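 active = fluorescence ratio to DMSO above its plate's cutoff, the plate mean ratio plus 5 SD, cut at about 210% in these data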;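 also: unstained yeast with no Nile Red so the signal is compound autofluorescence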
Mdr1 pump inh: inhibitors of Candida albicans Mdr1 efflux pump | shares compounds with Efflux pump inh | 1% of 1,700 active | S. cerevisiae AD/CaMDR1, Nile Red efflux, flow cytometry | inhibition, % at 10 µM; in the data active = inhibition above about 26%;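 also: 0% = DMSO vehicle and 100% = reference inhibitor; higher means more Nile Red retained so more efflux inhibition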
CaCdr2 efflux inh: blocks the Candida albicans Cdr2 efflux pump in yeast; shares compounds with Efflux pump inh; S. cerevisiae AD/CaCDR2, Nile Red retention, flow cytometry; Nile Red retention ratio vs DMSO, % at 10 µM; 4% of 1,700 active; in the data active = Nile Red retention ratio vs DMSO above about 190%;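 also: higher ratio means more blocking of Cdr2 efflux of the dye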
Cdr1 pump inh: inhibitors of Candida albicans Cdr1 efflux pump; shares compounds with Efflux pump inh; 1% of 1,700 active; S. cerevisiae AD/CaCDR1, Nile Red efflux, flow cytometry; inhibition, % at 10 µM; AID 588522;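 active = inhibition above the screen-wide mean plus twice its standard deviation, cut at about 32% in these data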
The depositor's hits bear a star; x = no result given. Most compounds without a hit are left out; they make up all but 4.1% or so of the library.

SMILES	Tb MetRS inh	Efflux pump inh	AHR act	TAG inh	SMARCA2 act	Yeast cmpd fluor	Mdr1 pump inh	CaCdr2 efflux inh	Cdr1 pump inh
COCCNC(=S)N(C)[C@H]1C[C@H]2c3[nH]c4c(-c5cccc(C)c5)cccc4c3CCN2C[C@H]1[C@H](C)O	x	x	x	x	-2	x	x	x	x
COC(=O)[C@]12C[C@H](CC(=O)N3CCSCC3)C(=O)N(Cc3ccco3)C1=C[C@H](C1CCCC1)O[C@@H]2C	x	x	x	x	-2	x	x	x	x
Cc1nc([N+](=O)[O-])cn1CC(Cl)Cn1cc([N+](=O)[O-])nc1C	x	x	x	x	1	x	x	x	x
C[C@H](c1ccccc1)N1C[C@@H](COCc2ccccc2)Oc2cccc(Oc3ccc(C(C)(C)C)cc3)c2S1(=O)=O	x	x	x	x	-1	x	x	x	x
COc1ccc(S(=O)(=O)N2CCOC2CNC(=O)C(=O)NCc2ccc(F)cc2)cc1OC (stereo unspecified)	-1	0	2	14	1	108	0	93	0
COc1cccc(C(C(=O)NC(C)(C)C)N(C(=O)CCC(=O)Nc2cc(C)on2)C(C)(C)C)c1OC (stereo unspecified)	0	0	1	-16	-1	93	0	98	0
COCCN1C(=O)[C@H]2C[C@@]13O[C@H](c1ccccn1)N=C3CC1c3ccccc3C[C@@]12C (stereo partly specified)	x	x	x	x	2	x	x	x	x
COc1ccc2nc(N3CCOCC3)cc(C)c2c1	0	0	-5	x	5	x	x	x	x
COc1ccc(CCN(Cc2cccs2)S(=O)(=O)c2ccc(C)s2)cc1OC	x	x	x	x	-7	x	x	x	x
O=C(N1CCOCC1)N1CC[C@H]2[C@H](CCCN2Cc2cc(F)cc(F)c2)C1	x	x	x	x	2	x	x	x	x
COc1cc(NC(=O)c2ccccc2)c(C)cc1NC(=O)CSc1nnc(COc2ccccc2)n1Cc1ccco1	x	x	x	x	-2	x	x	x	x
O=C(NC(=Nc1nc2ccccc2o1)NC(=O)c1ccccc1)c1ccccc1	-1	1.2*	30	x	-2	102	0	127	1
Cc1c(C(=O)Nc2nc3ccccc3[nH]2)oc2ccc(Br)cc12	0	0	29	x	-1	x	x	x	x
CC(=O)CC[C@@H]1CC[C@]2(CCCN(C(=O)C3CCCC3)C2)O1	x	x	x	x	-3	x	x	x	x
N#Cc1cc([N+](=O)[O-])ccc1NCCc1ccccn1	0	3.5*	8	-2	2	116	0	120	0
O=C(NC1CCCCCCC1)NC1CCCCC1	-1	1.0*	7	11	2	113	0	105	0
CC(C)Oc1cccc(-c2n[nH]c(=S)n2N=Cc2ccc(OCc3ccccc3)cc2)c1	x	x	x	x	-1	x	x	x	x
Cc1cc(NC(=O)CCC(=O)N(Cc2cccs2)C(C(=O)NC2CCCC2)c2ccccc2)no1 (stereo unspecified)	-2	0	-1	33	-1	82	0	95	0
CCOC(=O)N(C)c1c(CC)nc2c(OCCC3CCCCC3)cccn12	0	x	x	7	0	x	x	x	x
CC(=NNC(=O)c1ccccc1N)c1ccccc1O	-1	x	x	x	x	x	x	x	x
CC(Oc1ccccc1)C(=O)N(CCC1=CCCCC1)c1c(N)n(Cc2ccccc2)c(=O)[nH]c1=O (stereo unspecified)	-1	6.2*	2	-16	-2	92	0	109	0
CC(C)C[C@@H]1COc2cccc(NCCO)c2S(=O)(=O)N1	x	x	x	x	-3	x	x	x	x
Cc1cccc(-c2cccc3c4c([nH]c23)[C@@H]2C[C@H](N(C)C(=S)NCCc3ccccc3)[C@H]([C@H](C)O)CN2CC4)c1	x	x	x	x	-2	x	x	x	x
Oc1ccc(CCNc2ncnc3ccc(Cl)cc23)cc1	0	1.0*	-1	-29	-7	100	0	114	0
O=S(=O)(c1ccccc1)n1c(CN2CCOCC2)nc2ccccc21	x	x	x	x	-3	x	x	x	x
SMILES	Tb MetRS inh	Efflux pump inh	AHR act	TAG inh	SMARCA2 act	Yeast cmpd fluor	Mdr1 pump inh	CaCdr2 efflux inh	Cdr1 pump inh
COc1ccc(-c2c(-c3ccccc3OC)sc3ccccc23)cc1F	x	x	x	x	-3	x	x	x	x
CN1N=C(/C=C/c2ccccc2)CCC1=O	-1	0	0	1	7	x	x	x	x
Cc1cc(=O)oc2cc(OC(C)C)ccc12	0	0	-7	-1	1	x	x	x	x
COC(=O)NCc1ccc(S(=O)(=O)N2CCOCC2)cc1	0	0.5*	-5	x	-1	95	0	106	0
O=S(=O)(/C=C/c1ccccc1)Nc1ccc(F)cc1	0	0	-1	8	0	x	x	x	x
Nc1ccc(Br)c2cccnc12	2	0	33	2	-4	x	x	x	x
COC(=O)c1ccc(OCC(=O)N2CCCc3ccccc32)cc1	-1	2.8*	-3	x	-3	105	0	94	0
Cc1ccc2nc(-c3ccc(CN4CCC(c5nc6ccccc6[nH]5)CC4)cc3)c(-c3ccccc3)nc2c1	x	x	x	x	5	x	x	x	x
Cc1nc(C(=O)Nc2ccc(Cl)cc2Cl)nn1-c1cc(OC(C)C)c(Cl)cc1Cl	-1	1.3*	0	30	0	113	0	105	0
Cc1cccc(C)c1OCc1cc(C(=O)N2CCNC(=O)C2)no1	0	0	-1	x	-2	96	0	107	0
COc1cccc(C(C(=O)NC(C)(C)C)N(C(=O)CCC(=O)Nc2cc(C)on2)C(C)C)c1OC (stereo unspecified)	-1	0	3	4	-3	112	0	106	0
COc1ccc(CNC(=O)C(C)n2nc(C)c3c(C)n(-c4ccc(C)cc4)nc3c2=O)cc1 (stereo unspecified)	0	0	1	x	-3	105	0	102	0
CCOC(=O)c1c(NC(=O)COC(=O)c2ccncc2)sc(C)c1C	-1	0.5*	3	-3	0	95	0	101	0
